Data reported in publication PMC8137579 (Cancer research, 2021).
“Also recorded” adds a separate entry of the source. Where two headings read alike, the source gives them in different places.

Key:
[1] = molecular target: HuR dimerization (HuR-Nluc + HuR-Cluc reporter, U251 cells) (Homo sapiens, UniProt Q15717); assay: cell-based split firefly luciferase - HuR dimerization assay
Method in brief: (§1)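 Stable U251 lines carried doxycycline-inducible HuR-Nluc plus HuR-Cluc (dimer reporter) or full-length Fluc (control reporter), kept under hygromycin B and G418. 30,000–50,000 cells/well were induced with doxycycline 0.75 ug/ml for 48 h, then given test compound or vehicle for 6 h. Luminescence was read with D-luciferin substrate.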

[2] = system: U251 cells expressing Fluc construct; assay: split firefly luciferase assay, control reporter; format: cell-based
Method in brief: as §1

aqueous solubility = format: physicochemical
kinases = assay: SelectScreen kinase profiling; format: biochemical; conditions: compared to the parent SRI-41664
Method in brief: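 Done as an outsourced SelectScreen kinase profiling service. 10-point titrations were run against NTRK1, AAK1, IRAK1, PIM1 and cMET kinases.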

U251 glioma cell line [3] = assay: PrestoBlue cell viability assay, U251; format: cell-based
Method in brief: (§2)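 PrestoBlue viability read-out after 48 h exposure to the test compound. U251 and LN229 were grown in DMEM/F12 with 10% FBS, 2 mM L-glutamine and 100 U/ml penicillin/streptomycin. Data were normalised to vehicle-treated cells, and dose-response curves were fitted with the Boltzmann equation to give IC50; n=5 per cell line.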

LN229 glioma cell line [4] = assay: PrestoBlue cell viability assay, LN229; format: cell-based; conditions: read-out: IC50 cell viability, 48 hours of treatment
Method in brief: as §2

[5] = system: PDGx XD456 glioma cell line; assay: PrestoBlue cell viability assay, XD456; format: cell-based, human; conditions: read-out: IC50 cell viability, 48 hours of treatment
U251 glioma cell line [6] = assay: cell cycle analysis; format: cell-based; conditions: 10 uM for 18 hours
LN229 glioma cell line [7] = assay: cell cycle analysis; format: cell-based; conditions: 10 uM for 18 hours
[8] = system: PDGx XD456 glioma cell line; assay: cell cycle analysis; format: cell-based, human; conditions: 10 uM for 18 hours
primary human neurons = assay: toxicity in primary human neurons; format: cell-based
primary human astrocytes = assay: toxicity in primary human astrocytes; format: cell-based
Method in brief: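 Primary human neurons (poly-L-lysine plates) or astrocytes were treated up to 25 uM for 48 h. Cells were fixed in 3.7% paraformaldehyde (pH 7.4) for 13 min, permeabilised with 0.3% Triton X-100 and blocked with 3% BSA/glycine. Staining used anti-cleaved caspase-3 (1:200, overnight 4°C) and Alexa 594 secondary, with DAPI counterstain. Percent positive cells was scored; at least three experiments.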

Bcl2 mRNA = assay: Taqman quantification of Bcl2 mRNA in glioma cell lines; format: cell-based; conditions: 10 uM for 24 hours
Mcl1 mRNA = assay: Taqman quantification of Mcl1 mRNA in glioma cell lines; format: cell-based; conditions: for average decrease of Mcl1/18S mRNA ratio: 10 uM for 24 hours
Method in brief: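 Glioma cells (U251, U87, LN229) were exposed to 10 uM test compound or vehicle for 24 h. mRNA was isolated with RNeasy Mini Kit and QIAshredder columns. Bcl2, Mcl1 and 18S transcripts were quantified by Taqman gene-specific probes. Bcl2/18S and Mcl1/18S ratios were compared with vehicle control; three experiments.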

[9] = molecular target: interaction of the HuR protein with Bcl2 and Mcl1 mRNAs (Homo sapiens, UniProt Q15717); assay: HuR/mRNA co-immunoprecipitation assay; format: cell-based; conditions: U251 cells
Sequence of interaction of the HuR protein with Bcl2 and Mcl1 mRNAs (Q15717 2-326 limits assumed): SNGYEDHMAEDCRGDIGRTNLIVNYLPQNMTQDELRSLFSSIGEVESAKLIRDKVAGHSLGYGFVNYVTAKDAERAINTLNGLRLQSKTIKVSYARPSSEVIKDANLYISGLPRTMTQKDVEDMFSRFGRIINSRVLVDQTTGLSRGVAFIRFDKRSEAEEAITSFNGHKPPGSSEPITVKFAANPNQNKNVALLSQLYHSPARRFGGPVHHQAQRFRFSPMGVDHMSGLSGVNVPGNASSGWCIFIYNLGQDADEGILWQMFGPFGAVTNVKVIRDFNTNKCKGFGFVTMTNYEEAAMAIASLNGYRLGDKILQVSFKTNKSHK
Method in brief: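 Run in U251 cells with the RiboCluster Profiler RIP-assay kit and a polyclonal anti-HuR antibody. Co-precipitated Bcl2 and Mcl1 transcripts and 18S RNA were quantified by Taqman with gene-specific probes. Binding was compared with vehicle-treated control.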

[10] = system: Bcl2 and Mcl1 protein levels; assay: western blot of Bcl2 and Mcl1 proteins in cytoplasmic fractions; format: cell-based; conditions: U251 and XD456; 10 uM for 48 hours
Method in brief: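 U251 and PDGx XD456 cells were treated for 48 h with test compound or vehicle. Nuclear and cytoplasmic fractions were separated with NE-PER reagents and verified by lamin A/C (nuclear) and tubulin alpha (cytoplasmic). Bcl2 and Mcl1 were detected by western blot.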

[11] = system: cleaved caspase-3 and cleaved PARP; assay: western blot of apoptosis markers; format: cell-based; conditions: glioma cell lines; 10 uM for 48 hours
Method in brief: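 Glioma cell lines were given 10 uM test compound or vehicle for 48 h. Cleaved PARP and cleaved caspase-3 were probed by western blot.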

HuR protein = assay: western blot of HuR protein levels; format: cell-based
U251 cell line [12] = assay: attached cell colony formation assay, U251; format: cell-based
XD456 cell line [13] = assay: attached cell colony formation assay, XD456; format: cell-based, human
U251 cell line [14] = assay: soft agar colony formation assay, U251; format: cell-based
Method in brief: (§3)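 Soft agar format: cells embedded in a 0.45% low-melting agarose top layer over a 0.9% agarose bottom layer. Colonies were stained with 0.1% crystal violet and counted after three weeks. n=3 attached, n=4 soft agar; Student t-test.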

XD456 cell line [15] = assay: soft agar colony formation assay, XD456; format: cell-based, human
Method in brief: as §3

[16] = in vivo pharmacokinetic assessment; set-up: species or system C57Bl/6 mice; conditions: mouse
[17] = system: PDGx XD456 intracranial glioma; assay: in vivo mouse intracranial glioma model; set-up: species or system athymic nude mice; conditions: 15 mg/kg, twice a day for three weeks, intraperitoneal
Method in brief: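 Athymic nude mice bore intracranial PDGx XD456 cells transduced with firefly luciferase and EGFP. After 4.5 days of tumour establishment, mice were randomised to vehicle or test compound, 15 mg/kg ip twice daily for three weeks. Tumour bioluminescence (radiance) was imaged at weeks 2 and 3, with body weight tracked; n=5, Student t-test. Brain slices were checked for EGFP and immunostained for HuR, Bcl2 and Mcl1.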

Sequence of HuR dimerization (HuR-Nluc + HuR-Cluc reporter, U251 cells) (Q15717 2-326 limits assumed): as above

With `CN(c1ccc2ncc(-c3ccc4cn[nH]c4c3)n2n1)C1CCOCC1` [SRI-42127] the “maximum inhibition of HuR dimerization” value ([1]; 6 hours of cell treatment) was 90±1%, the “IC50 for inhibition of HuR dimerization, after increase in HuR dimerization by two fold” value ([1]; U251 with dox-inducible HuR-dimerization reporters, 6 hours) was 1900 ± 100 nM and the “HuR inhibition potential in the presence of kinase inhibitors” value ([1]; all evaluated kinase inhibitors) was “retained its HuR inhibition potential”. The IC50 ([1]; read-out: IC50 for inhibition of HuR dimerization, before increase in HuR dimerization, U251 with dox-inducible HuR-dimerization reporters, 6 hours) was 1200 ± 100 nM, the IC50 ([1]; read-out: IC50 of inhibition of HuR dimerization, U251 cells co-expressing HuR-Nluc and HuR-Cluc, 6 hours of treatment) was 1200 ± 200 nM and the “half inhibition in the control reporter assay” value [2] was “half inhibitions were not reached”. The aqueous solubility (aqueous solubility) was “readily soluble”, the kinase inhibition potential (kinases) was “reduced kinase inhibition potential” and the “IC50 for inhibition of cell viability, after enhancement of HuR-dimer formation by two fold” value (U251 glioma cell line [3]; U251 with dox-inducible HuR-dimerization reporters, 48 hours) was 8000 ± 800 nM. It also gave an IC50 (U251 glioma cell line [3]; read-out: IC50 cell viability, U251, 48 hours of treatment) of 2800 ± 600 nM, an IC50 (U251 glioma cell line [3]; read-out: IC50 for inhibition of cell viability, before enhancement of HuR-dimer formation, U251 with dox-inducible HuR-dimerization reporters, 48 hours) of 2800 ± 400 nM and an IC50 (LN229 glioma cell line [4]) of 3200 ± 600 nM. The IC50 [5] was 4000 ± 600 nM, the “increase of cells in G1 phase compared to control” value (from here on “increase of cells in G1 phase”) (U251 glioma cell line [6]) was 97±33% and the “reduction of cells in S phase compared to control” value (from here on “reduction of cells in S phase”) (U251 glioma cell line [6]) was 65±4%. For the same compound, the “increase of cells in G1 phase” value (LN229 glioma cell line [7]) was 56±28%, the “reduction of cells in S phase” value (LN229 glioma cell line [7]) was 60±3% and the “increase of cells in G1 phase” value [8] was 210±40%. The “reduction of cells in S phase” value [8] was 70±3%, the “decline of cellular metabolism of neurons” value (primary human neurons; 25 uM for 48 hours) was “about 44%” and the neuronal cytotoxicity (primary human neurons; concentrations below 15 uM) was “low neuronal and astrocyte cytotoxicity”. The “cell numbers and cell sprouting of neurons” value (primary human neurons; up to 15 uM for 48 hours) was “remained unchanged”, the “morphological changes of neurons” value (primary human neurons; up to 15 uM for 48 hours) was “no morphological changes” and the “cleaved caspase-3 immunostaining in neurons” value (primary human neurons; up to 15 uM, 48 hours) was “no significant alterations”. The astrocyte cytotoxicity (primary human astrocytes; concentrations below 15 uM) was “low neuronal and astrocyte cytotoxicity”, the “cleaved caspase-3 activation in astrocytes” value (primary human astrocytes; up to 15 uM) was “did not observe significant alterations” and the “average decrease of Bcl2/18S mRNA ratio” value (Bcl2 mRNA; LN229) was 95±2%. The “average decrease of Bcl2/18S mRNA ratio” value (Bcl2 mRNA; U87) was 95±2%, the “average decrease of Bcl2/18S mRNA ratio” value (Bcl2 mRNA; U251) was 96±2% and the “average decrease of Bcl2/18S mRNA ratio” value (Bcl2 mRNA; XD456) was 96±2%. The “average decrease of Mcl1/18S mRNA ratio” value (Mcl1 mRNA; LN229) was 87±8%, the “average decrease of Mcl1/18S mRNA ratio” value (Mcl1 mRNA; U87) was 86±7% and the “average decrease of Mcl1/18S mRNA ratio” value (Mcl1 mRNA; U251) was 95±3%. The “average decrease of Mcl1/18S mRNA ratio” value (Mcl1 mRNA; XD456) was 90±9%, the “reduction in Mcl1 mRNA compared to control” value (Mcl1 mRNA; range over U251, U87, LN229, XD456, 10 uM, 24 h) was 87–95% and the “interaction of HuR protein with Bcl2 and Mcl1 mRNAs compared to control” value [9] was “significant reduction”. For the same compound, the “Bcl2 and Mcl1 protein levels in cytoplasmic fractions compared to control” value [10] was “dramatic reduction”, the signs of apoptosis [11] was “cleaved caspase-3 and cleaved PARP” and the “total HuR protein levels” value (HuR protein; 3 uM and 10 uM, 8–12 hours of treatment) was “did not alter”. For the same compound, the “HuR cytoplasmic levels versus control” value (HuR protein; prolonged treatment) was “decrease”, the number of colonies (U251 cell line [12]; 3uM) was 49±28 and the number of colonies (U251 cell line [12]; 10 uM) was “No significant numbers of colonies were detected”. For the same compound, the number of colonies (XD456 cell line [13]; 3uM) was 34±12, the number of colonies (XD456 cell line [13]; 10 uM) was “No significant numbers of colonies were detected” and the number of colonies (U251 cell line [14]; 3uM) was 90±70. For the same compound, the number of colonies (U251 cell line [14]; 10 uM) was “No significant numbers of colonies were detected”, the number of colonies (XD456 cell line [15]; 3uM) was 39±6 and the number of colonies (XD456 cell line [15]; 10 uM) was “No significant numbers of colonies were detected”. For the same compound, the brain-to-plasma concentration ratio [16] was 0.42±0.05, the BBB permeability ([16]; in vivo) was “superior BBB permeability” and the half-life ([16]; 10 mg/kg by IP) was 9.6 min. For the same compound, the “tumor progression (tumor reporter luminescence signal) compared to control group” value [17] was “reduction of tumor progression; also recorded: not statistically significant” and the “weight changes compared to the control group” value [17] was “not significant”.
